Screening results deposited in PubChem BioAssay by several laboratories.
ZTA counter: counter-screen for EBNA-1 inhibitors: inhibitors of Epstein-Barr virus ZTA; ZTA-DNA binding, fluorescence polarization; inhibition, % at 11 µM; actives 0.15% (n = 320,000); AID 2234; in the data active = inhibition above about 33%
Target sequence (P03206 whole entry, looked up): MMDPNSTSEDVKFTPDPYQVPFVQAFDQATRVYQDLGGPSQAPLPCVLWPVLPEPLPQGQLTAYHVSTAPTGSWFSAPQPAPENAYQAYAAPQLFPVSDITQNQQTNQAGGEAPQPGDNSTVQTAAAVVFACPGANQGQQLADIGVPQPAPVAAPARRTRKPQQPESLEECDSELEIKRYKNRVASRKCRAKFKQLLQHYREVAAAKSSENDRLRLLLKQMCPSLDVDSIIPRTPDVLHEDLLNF
EBNA-1 inhibitor: blocks EBNA-1 binding to DNA; EBNA-1 DNA binding, fluorescence polarization; inhibition, % at 14.8 µM; actives 0.34% (n = 300,000); AID 1950; in the data active = inhibition above about 28%
M18AAP inhibitor: blocks P. falciparum M18 aspartyl aminopeptidase; recombinant PfM18AAP, H-Glu-NHMec fluorogenic cleavage; inhibition, % at 7.35 µM; AID 1822; actives 1.2% (n = 290,000);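 active = inhibition above the campaign mean inhibition over all tested compounds plus 3 SD, cut at about 28% in these data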;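 note: 0% = plate median of test compound wells and 100% = 2 mM ZnCl2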
UBC13 inh: blocks human UBC13 polyubiquitin chain formation. P61088. TR-FRET. inhibition, % at 20 µM. actives 0.47% (n = 330,000); in the data active = inhibition above about 45%, passing the limit was not always enough
Target sequence (P61088 whole entry, looked up): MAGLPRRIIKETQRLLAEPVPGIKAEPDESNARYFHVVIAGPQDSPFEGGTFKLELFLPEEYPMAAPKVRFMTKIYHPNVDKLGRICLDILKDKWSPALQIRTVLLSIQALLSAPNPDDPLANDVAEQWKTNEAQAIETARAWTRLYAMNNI
PfGluPho inh: PfG6PD (Plasmodium falciparum) enzyme inhibition; AID 504690; actives 0.78% (n = 350,000); inhibition, % at 20 µM; PfGluPho enzyme, NADPH resazurin-diaphorase fluorescence;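 active = inhibition reaching at least a set limit at 20 µM in the primary screen, cut at about 59% in these data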;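 note: 0% = DMSO wells with substrate and 100% = DMSO wells lacking glucose-6-phosphate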
Apaf1 inhib: inhibitors of human Apaf-1 apoptosome; O14727; reconstituted apoptosome caspase-3 activity, DEVD-Rh110 fluorescence; inhibition, % at 20 µM; actives 0.71% (n = 330,000); active = inhibition of at least 40% at 20 µM;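 note: plate controls were DMSO wells for no effect and DEVD-CHO caspase inhibitor wells for full effect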
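Material: reconstituted apoptosome with Apaf-1, cytochrome c, caspase-9, procaspase-3, dATP. Technique: Rh110 fluorescence intensity. Buffer or medium: pH 7.5 Hepes buffer with CHAPS, BSA, DTT. Times: 30 min plus 50 min, RT.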
Casp3 UBC13 ctr: caspase-3 inhibition (UBC13 counter-screen); shares compounds with UBC13 inh; inhibition, % at 20 µM; actives 4% (n = 1,400); AID 488856; Recombinant caspase-3, Caspase-Glo 3/7 luminescence, 60 min;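 active = mean inhibition across replicates above about 26%, limit read from the data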;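 note: plate controls were DMSO with caspase-3 for no effect and DMSO wells lacking enzyme for full effect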
UBC13 conf: confirmation of human UBC13 polyubiquitin inhibitors | AID 488859 | shares compounds with UBC13 inh | actives 68% (n = 1,400) | inhibition, % at 10 µM | UBC13 polyubiquitination, TR-FRET, biochemical; in the data active = inhibition above about 45%
Apaf-1 inh conf2: confirmation of Apaf-1 inhibitors. shares compounds with Apaf1 inhib. reconstituted apoptosome, caspase-3 DEVD-Rh110 fluorescence. inhibition, % at 20 µM. actives 25% (n = 1,800);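 active = mean inhibition of at least 40% at 20 µM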;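 note: plate controls were DMSO wells for no effect and DEVD-CHO caspase inhibitor control wells for full effect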
Rh110 interf inh: Rh110 signal interference in Apaf-1 inhibitor counter-screen. shares compounds with Apaf1 inhib. Rh110 fluorescence interference, quenched caspase reaction. activation (fluorescence interference), % at 20 µM. 1,800 tested, under 10 active;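 active = signal rise of 40% or more at 20 µM, treated as a fluorescence artifact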
Apaf1 inh interf: counter-screen for Apaf-1 inhibitors: fluorescence interference, dose response; 460 tested, under 10 active; IC50, µM; shares compounds with Apaf1 inhib; fluorescence interference counterscreen, Apaf-1 assay format; AID 588538; call rule not given here
* hit, by the source's call; u = inconclusive; x = no result given. In the library only some 2.9% were active in any assay of this set; here they are far more common.

SMILES	ZTA counter	EBNA-1 inhibitor	M18AAP inhibitor	UBC13 inh	PfGluPho inh	Apaf1 inhib	Casp3 UBC13 ctr	UBC13 conf	Apaf-1 inh conf2	Rh110 interf inh	others
COc1cc(S(=O)(=O)N2CCOCC2)ccc1NC(=O)COC(=O)c1ccc(Cl)nc1	x	x	x	4	3	-6	x	x	x	x
COc1cccc(CNc2nc(-c3cccnc3)nc3ccccc23)c1	4	-6	-6	53*	5	-10	3	42	x	x
c1ccc2c(C[C@@H]3CNCCN3CCCCC3CCCCC3)cccc2c1	x	x	x	74*	8	71*	-1	61*	34	19
COc1cccc2oc3ccc(C#CC4(N)CCCCC4)cc3c(=O)c12	-19	-6	-9	53*	19	22	80*	40	x	x
Fc1ccccc1COc1ccccc1/C=N/Nc1nc(N2CCCC2)nc(N2CCCC2)n1	-6	9	9	8	8	-2	x	x	x	x
CCCCc1oc2ccccc2c1C(=O)c1cc(I)c(OCCN(CC)CC)c(I)c1	20	x	-3	68*	7	53*	0	58*	6	13
CN1CCN(CC(=O)N2CCn3c4c(c5cc(C6CCCCC6)ccc53)CCCC42)CC1 (stereo unspecified)	15	-1	5	90*	10	58*	1	103*	37	7
COc1cc(/C=C/c2cc[n+](C)cc2)ccc1OCC(=O)Nc1ccc(Cl)c(Cl)c1	-23	-9	5	103*	21	73*	-1	116*	46*	6	Apaf1 inh interf=>100
CCN1C(=O)CC(c2ccccc2)N(C2CCCC2)c2nc(Nc3ccc(C(=O)NC4CCN(C)CC4)cc3OC)ncc21 (stereo unspecified)	x	x	x	61*	17	70*	1	41	23	7
Cc1c(CCOC(=O)CC23CC4CC(CC(C4)C2)C3)sc[n+]1CC(=O)c1ccc(Br)cc1	9	-5	0	47*	1	49*	2	69*	32	16
CCC[C@@H](CN1CCC[C@H]1CN1C(N)=NC[C@@H]1Cc1ccccc1)N1C[C@@H]([C@H](C)CC)N(CCCC2CCCC2)C1=N	x	x	x	91*	24	77*	2	85*	32	9
COc1ccc(CNC[C@@H](CCCCN(C)Cc2ccc(OC)cc2)N2C[C@H](c3ccccc3)N(CCc3ccc(Cl)c(Cl)c3)C(=O)C2=O)cc1	0	-12	4	93*	22	49*	-2	74*	51*	7	Apaf1 inh interf=>100
CC(=O)c1ccc(NC(=S)NCCc2ccc(S(N)(=O)=O)cc2)cc1	7	6	0	17	-15	-5	x	x	x	x
COc1ccc(S(=O)(=O)N2CCN(C)CC2)cc1C(=O)Nc1ccccc1	-8	-8	2	-2	-7	2	x	x	x	x
CCCCCCCCCCCCCCCC[n+]1ccc(C(N)=O)cc1	-8	-4	9	89*	8	73*	-3	99*	53*	8	Apaf1 inh interf=>100
CCOC(=O)c1cccc(Nc2nc(-c3cccnc3)nc3ccccc23)c1	-7	-7	-3	60*	15	20	-4	70*	x	x
CC(C)[C@H](CN1CCC[C@H]1CN1C(N)=NC[C@@H]1Cc1ccccc1)N1C[C@@H](Cc2ccccc2)N(CCc2ccc(Cl)c(Cl)c2)C1=N	x	x	x	75*	29	82*	3	76*	40	8
OC(CNCc1ccccc1C(F)(F)F)C(F)(F)F (stereo unspecified)	17	9	1	7	-8	-4	x	x	x	x
CNC(=O)c1ccccc1NC(=O)c1cccc(S(=O)(=O)N2CCC(C)CC2)c1	-1	-15	-17	50*	-40	13	2	58*	x	x
O=C(Cc1ccccc1)NNC(=O)Nc1ccc(Cl)c(Cl)c1	5	14	5	2	12	-6	x	x	x	x
O=C1/C(=C\c2ccccc2)CN(C(=O)CCN2CCCCC2)C/C1=C/c1ccccc1	x	x	x	x	44	x	x	x	x	x
CC1(C)CC(=O)C(C=Nc2ccc3c(c2)OCO3)=C(O)C1	-11	-8	9	-4	24	-8	x	x	x	x
O=C(N/C(=C/c1ccc(Br)cc1)C(=O)N1CCCC1=O)c1ccco1	-9	-5	2	1	15	1	x	x	x	x
CC[C@@H](C)[C@@H]1CN([C@@H](C)CN2CCC[C@H]2CN2C(N)=NC[C@H]2CC(C)C)C(=N)N1CCc1ccc(Cl)c(Cl)c1	x	x	x	69*	-2	52*	0	70*	2	3
CCC[C@@H](CN1CCC[C@H]1CN1C(N)=NC[C@H]1CC(C)C)N1C[C@@H](Cc2ccccc2)N(CCc2ccc(Cl)c(Cl)c2)C1=N	x	x	x	82*	17	68*	0	89*	25	9
SMILES	ZTA counter	EBNA-1 inhibitor	M18AAP inhibitor	UBC13 inh	PfGluPho inh	Apaf1 inhib	Casp3 UBC13 ctr	UBC13 conf	Apaf-1 inh conf2	Rh110 interf inh	others
CC(=O)c1ccc(-n2nnnc2SCC(=O)NC2CCCCC2)cc1	16	-8	11	0	-5	-6	x	x	x	x
Cn1c(=O)c2c(SCC(=O)N3CCN(c4ccccc4)CC3)nc(C3CC3)nc2n(C)c1=O	-2	7	-1	63*	2	16	-2	u	x	x
Cn1cc(Br)c(C(=O)N/N=C/c2cc3ccccc3nc2Cl)n1	x	x	6	4	-7	-2	x	x	x	x
Cc1ccc(NC(=O)/C(C#N)=C/c2cn(CC(=O)NCc3ccco3)c3ccccc23)cc1C	10	21	3	-12	10	1	x	x	x	x
CC1=NN(c2ccc(Br)cc2)C(=O)/C1=C/c1cccs1	-3	8	3	-24	5	96*	x	x	19	0
COc1cccc(C(=O)OCc2ccccc2C#N)c1O	1	-12	6	9	21	3	x	x	x	x
O=c1c2ccccc2ncn1-c1ccc(Cl)cc1Cl	3	7	-3	-1	0	-8	x	x	x	x
CC(=O)c1cc2c(cc1NC(=O)Cc1ccsc1)OCO2	-26	x	x	5	9	1	x	x	x	x
O=C(Nc1scc(-c2ccccc2)c1C(=O)O)c1ccccc1Cl	11	1	6	-6	36	16	x	x	x	x
